Here are results for 1 compound from ChEMBL document CHEMBL4725483, “Simultaneous Inhibition of SIRT2 Deacetylase and Defatty-Acylase Activities via a PROTAC Strategy” (ACS Med Chem Lett, 2020).

As usually defined, the IC50 is the midpoint of a concentration-inhibition curve.

The target in assay [1] is T1, NAD-dependent protein deacetylase sirtuin-2 (Homo sapiens, UniProt Q8IXJ6).
T1 sequence (Q8IXJ6 whole entry): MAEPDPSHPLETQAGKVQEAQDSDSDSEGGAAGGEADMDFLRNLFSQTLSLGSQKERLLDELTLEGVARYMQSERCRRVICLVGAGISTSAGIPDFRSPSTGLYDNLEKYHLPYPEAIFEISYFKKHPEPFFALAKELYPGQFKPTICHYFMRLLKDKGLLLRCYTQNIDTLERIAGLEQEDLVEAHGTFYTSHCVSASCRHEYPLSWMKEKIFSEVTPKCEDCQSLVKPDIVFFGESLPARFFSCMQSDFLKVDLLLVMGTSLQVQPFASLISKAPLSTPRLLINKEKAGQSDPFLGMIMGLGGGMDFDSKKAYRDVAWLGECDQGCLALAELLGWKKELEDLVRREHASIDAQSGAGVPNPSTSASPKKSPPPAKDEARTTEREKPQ
The assay is described as follows: Inhibition of human SIRT2 deacetylation activity using H3K9Ac as substrate preincubated for 15 mins in presence of NAD+ by HPLC analysis. The method in brief:
(§1)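 In vitro sirtuin reaction mixture with compound at a range of concentrations. Compound was preincubated with NAD+ and the enzyme before the substrate peptide was added. IC50 taken from the concentration series.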

Assay [2] has as its target T1, NAD-dependent protein deacetylase sirtuin-2. The assay is described as follows: Inhibition of human SIRT2 deacetylation activity using H3K9Ac as substrate in presence of NAD+ by HPLC analysis.
The target is the same in assay [3]. The assay is described as follows: Inhibition of human SIRT2 defatty-acylation activity using peptide substrate preincubated in presence of NAD+ followed by substrate addition by HPLC analysis. In a few lines: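 SIRT2 defatty-acylase reaction with compound at a range of concentrations. Compound was preincubated with NAD+ and SIRT2 before the peptide substrate was added. IC50 derived from the dose series.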

Assay [4] has the same target. The assay is described as follows: Inhibition of human SIRT2 defatty-acylation activity using peptide substrate in presence of NAD+ by HPLC analysis.
For assay [5], the target named is T2, NAD-dependent protein deacetylase sirtuin-3, mitochondrial (Homo sapiens, UniProt Q9NTG7).
T2 sequence (Q9NTG7 whole entry): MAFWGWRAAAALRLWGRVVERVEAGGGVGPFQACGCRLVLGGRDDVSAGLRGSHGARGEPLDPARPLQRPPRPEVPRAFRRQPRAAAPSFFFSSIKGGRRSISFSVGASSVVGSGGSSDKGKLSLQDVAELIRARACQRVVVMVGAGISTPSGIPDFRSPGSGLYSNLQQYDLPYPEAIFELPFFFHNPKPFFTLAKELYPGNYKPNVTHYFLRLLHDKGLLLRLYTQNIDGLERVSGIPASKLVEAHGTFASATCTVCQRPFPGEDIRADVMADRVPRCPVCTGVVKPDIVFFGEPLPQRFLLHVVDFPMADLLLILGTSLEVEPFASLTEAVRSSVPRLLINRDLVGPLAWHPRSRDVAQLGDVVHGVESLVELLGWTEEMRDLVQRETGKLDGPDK
The assay is described as follows: Inhibition of human SIRT3 deacetylation activity using H3K9Ac as substrate preincubated for 15 mins in presence of NAD+ followed by substrate addition by HPLC analysis. In a few lines:
as §1

The species named for another assay is Homo sapiens. The assay is described as follows: Selectivity ratio of IC50 for inhibition of human SIRT1 deacetylation activity to IC50 for inhibition of human SIRT2 deacetylation activity. The method in brief:
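Ratio of SIRT1 deacetylase IC50 to SIRT2 deacetylase IC50, both measured with compound, NAD+ and enzyme preincubated before peptide substrate addition.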

Assay [6] deals with T3, Protein cereblon/NAD-dependent protein deacetylase sirtuin-1 (Homo sapiens) (UniProt Q96EB6+Q96SW2). The assay is described as follows: Protac activity at CRBN/SIRT1 in human MCF7 cells assessed as SIRT1 degradation at 5 to 10 uM after 48 hrs by immunoblot analysis. It counts as cell-based. The following applies: dose microM 5-10, time 48.0 hrs. In a few lines: (§2)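 MCF7 or BT-549 cells exposed to inhibitor at the indicated concentrations for 48 h; SIRT1, SIRT2 and SIRT3 levels read by immunoblot.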
T3 sequence (Q96EB6 whole entry, looked up): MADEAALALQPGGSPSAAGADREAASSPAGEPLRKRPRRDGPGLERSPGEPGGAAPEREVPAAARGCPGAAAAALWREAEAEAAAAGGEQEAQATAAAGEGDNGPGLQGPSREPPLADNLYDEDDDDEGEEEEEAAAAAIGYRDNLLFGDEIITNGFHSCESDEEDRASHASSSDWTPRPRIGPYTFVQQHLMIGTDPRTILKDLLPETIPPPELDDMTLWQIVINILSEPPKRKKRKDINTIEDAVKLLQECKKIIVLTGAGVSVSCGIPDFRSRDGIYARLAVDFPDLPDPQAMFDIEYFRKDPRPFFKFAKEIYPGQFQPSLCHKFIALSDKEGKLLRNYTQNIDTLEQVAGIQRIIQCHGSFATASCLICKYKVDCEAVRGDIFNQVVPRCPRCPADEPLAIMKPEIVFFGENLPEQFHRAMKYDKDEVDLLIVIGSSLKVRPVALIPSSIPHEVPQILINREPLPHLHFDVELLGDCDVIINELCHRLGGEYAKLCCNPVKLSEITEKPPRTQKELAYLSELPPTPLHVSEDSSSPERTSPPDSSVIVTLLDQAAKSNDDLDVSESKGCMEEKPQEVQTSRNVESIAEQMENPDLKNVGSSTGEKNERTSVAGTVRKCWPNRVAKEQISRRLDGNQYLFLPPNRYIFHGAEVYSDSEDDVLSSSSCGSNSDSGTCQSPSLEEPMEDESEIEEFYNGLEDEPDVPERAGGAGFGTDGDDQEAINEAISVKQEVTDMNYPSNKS
T3 sequence (Q96SW2 whole entry, looked up): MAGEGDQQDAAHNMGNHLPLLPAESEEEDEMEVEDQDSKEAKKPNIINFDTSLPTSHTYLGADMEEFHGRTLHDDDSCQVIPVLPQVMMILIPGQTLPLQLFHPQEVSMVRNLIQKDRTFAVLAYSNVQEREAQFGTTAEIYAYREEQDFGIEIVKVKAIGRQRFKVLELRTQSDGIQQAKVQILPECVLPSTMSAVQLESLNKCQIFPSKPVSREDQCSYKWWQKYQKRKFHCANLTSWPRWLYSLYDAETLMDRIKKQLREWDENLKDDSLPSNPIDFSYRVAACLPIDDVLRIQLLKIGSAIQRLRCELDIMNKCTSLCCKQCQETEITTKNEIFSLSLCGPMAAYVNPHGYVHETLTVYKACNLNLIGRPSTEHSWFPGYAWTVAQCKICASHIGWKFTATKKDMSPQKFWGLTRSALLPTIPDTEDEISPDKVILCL
(In general: Immunoblotting shows a protein as a band on a membrane.)

Assay [7] has as its target T3, Protein cereblon/NAD-dependent protein deacetylase sirtuin-1 (Homo sapiens). The assay is described as follows: Protac activity at CRBN/SIRT1 in human BT549 cells assessed as SIRT1 degradation at 5 to 10 uM after 48 hrs by immunoblot analysis. The class given is cell-based. The following applies: BT-549, dose microM 5-10, time 48.0 hrs. The method in brief: as §2

Assay [8] concerns the target Protein cereblon/NAD-dependent protein deacetylase sirtuin-3, mitochondrial (Homo sapiens) (UniProt Q9NTG7+Q96SW2). The assay is described as follows: Protac activity at CRBN/SIRT3 in human MCF7 cells assessed as SIRT3 degradation at 5 to 10 uM after 48 hrs by immunoblot analysis. The class given is cell-based. The following applies: dose microM 5-10, time 48.0 hrs. In a few lines: as §2

In assay [9] the target is T4, Protein cereblon/NAD-dependent protein deacetylase sirtuin-2 (Homo sapiens) (UniProt Q8IXJ6+Q96SW2). The assay is described as follows: Protac activity at CRBN/SIRT2 in human MDA-MB-231 cells assessed as SIRT2 degradation after 48 hrs by immunoblot analysis. It counts as cell-based. The method in brief:
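In MDA-MB-231 and MDA-MB-468 cells, SIRT2 was assessed by immunoblot after compound treatment.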

The target of assay [10] is T4, Protein cereblon/NAD-dependent protein deacetylase sirtuin-2 (Homo sapiens). The assay is described as follows: Protac activity at CRBN/SIRT2 in human MCF7 cells assessed as SIRT2 degradation at 50 uM after 48 hrs by immunoblot analysis. It counts as cell-based. The method in brief: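 MCF7 cells given a range of concentrations below and above 5 μM (0.5 to 50 μM) for 48 h; SIRT2 measured by immunoblot against vehicle-treated cells.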

Assay [11] shares this target. The assay is described as follows: Protac activity at CRBN/SIRT2 in human MCF7 cells assessed as inhibition of SIRT2 deacetylation by measuring increase in acetylated-alpha tubulin level at 10 uM measured after 12 hrs by DAPI staining based immunofluorescence microscopic analysis. It counts as cell-based. The method in brief: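 MCF7 cells treated for 12 h with 5 or 10 μM, DMSO as control. Acetyl-α-tubulin (K40) was imaged by immunofluorescence, and fluorescence intensity was quantified and normalized to vehicle.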

The test system of another assay is MDA-MB-231. The assay is described as follows: Cytotoxicity against human MDA-MB-231 cells assessed as reduction in cell viability after 72 hrs. It counts as functional, cell-based. In a few lines:
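Cells incubated with compound or thalidomide for 72 h; cell viability read out at the end of exposure.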

In another assay the test system is MCF7. The assay is described as follows: Cytotoxicity against human MCF7 cells assessed as reduction in cell viability at 1 uM after 72 hrs. It counts as functional, cell-based.
In assay [12] the target is T4, Protein cereblon/NAD-dependent protein deacetylase sirtuin-2 (Homo sapiens). The assay is described as follows: Protac activity at CRBN/SIRT2 in human HEK293T cells assessed as abundance ratio at 5 uM incubated for 16 hrs by TMT global proteomics assay relative to DMSO. The following applies: HEK-293T. It counts as cell-based. The method in brief:
(§3)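 HEK 293T cells were treated for 16 h. Global proteome was quantified by Tandem Mass Tag labelling. The abundance ratio of each sirtuin was taken against DMSO-treated cells.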

Assay [13] addresses Protein cereblon/NAD-dependent protein deacylase sirtuin-5, mitochondrial (Homo sapiens) (UniProt Q9NXA8+Q96SW2). The assay is described as follows: Protac activity at CRBN/SIRT5 in human HEK293T cells assessed as abundance ratio at 5 uM incubated for 16 hrs by TMT global proteomics assay relative to DMSO. The class given is cell-based. The following applies: HEK-293T. In a few lines:
as §3

The target in assay [14] is Protein cereblon/NAD-dependent protein deacylase sirtuin-6 (Homo sapiens) (UniProt Q8N6T7+Q96SW2). The assay is described as follows: Protac activity at CRBN/SIRT6 in human HEK293T cells assessed as abundance ratio at 5 uM incubated for 16 hrs by TMT global proteomics assay relative to DMSO. The class given is cell-based. The following applies: HEK-293T. The method in brief:
as §3

The source made the active and inactive calls. No cut-off for these calls is given here. Where only a bound is given, the exact number is not on record here.

T4 sequence (Q96SW2 whole entry, looked up, one chain of several): as the sequence (Q96SW2 whole entry, looked up) above
Sequence of Protein cereblon/NAD-dependent protein deacylase sirtuin-6 (Homo sapiens) (Q8N6T7 2-355 limits assumed): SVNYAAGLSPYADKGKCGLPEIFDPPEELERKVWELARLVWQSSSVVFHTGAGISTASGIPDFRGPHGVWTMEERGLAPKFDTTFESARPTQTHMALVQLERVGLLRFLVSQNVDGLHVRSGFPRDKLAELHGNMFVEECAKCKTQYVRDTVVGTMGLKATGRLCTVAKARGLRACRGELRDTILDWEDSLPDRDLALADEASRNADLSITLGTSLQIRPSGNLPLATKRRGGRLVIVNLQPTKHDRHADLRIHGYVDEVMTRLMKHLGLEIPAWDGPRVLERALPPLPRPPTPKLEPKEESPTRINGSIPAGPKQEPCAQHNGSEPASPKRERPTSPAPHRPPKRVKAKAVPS
Sequence of Protein cereblon/NAD-dependent protein deacylase sirtuin-6 (Homo sapiens) (Q96SW2 whole entry partner): as the sequence (Q96SW2 whole entry, looked up) above
Sequence of Protein cereblon/NAD-dependent protein deacetylase sirtuin-3, mitochondrial (Homo sapiens) (Q96SW2 whole entry, looked up, one chain of several): as the sequence (Q96SW2 whole entry, looked up) above
Sequence of Protein cereblon/NAD-dependent protein deacylase sirtuin-5, mitochondrial (Homo sapiens) (Q96SW2 whole entry, looked up): as above
Sequence of Protein cereblon/NAD-dependent protein deacylase sirtuin-5, mitochondrial (Homo sapiens) (Q9NXA8 whole entry, looked up): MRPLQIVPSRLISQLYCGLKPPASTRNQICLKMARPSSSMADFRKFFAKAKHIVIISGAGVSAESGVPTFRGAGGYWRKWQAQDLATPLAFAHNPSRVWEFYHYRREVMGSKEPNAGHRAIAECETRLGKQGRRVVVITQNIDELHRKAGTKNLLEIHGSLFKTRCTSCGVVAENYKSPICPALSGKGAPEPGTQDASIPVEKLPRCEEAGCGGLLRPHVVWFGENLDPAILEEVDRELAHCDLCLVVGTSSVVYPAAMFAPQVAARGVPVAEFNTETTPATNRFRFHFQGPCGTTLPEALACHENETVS

As for `CCCCCCCCCCCCCC(=S)NCCCC[C@H](NC(=O)CCOCCOCCOCCOCCNc1cccc2c1C(=O)N(C1CCC(=O)NC1=O)C2=O)C(=O)Nc1ccccc1` (some centres not stated), the IC50 in assay [1] was 78 nM; in assay [2], 93 nM; in assay [3], 110 nM; in assay [4] it was greater than 83000 nM; in assay [5], greater than 83000 nM. For the same compound, the Ratio IC50 in the assay filed under Homo sapiens amounted to 500. In addition, the result (in assay [6]; in [7]; in [8]; in assay [10]; in the assay on MCF7; in assay [13]) was inactive. The result in assay [14] was inactive. Also, the outcome (in assay [9]; in assay [11]; in the assay on MDA-MB-231) was Active. Also, the Ratio in [12] came to 0.36.
